Ten molecules from ChEMBL document CHEMBL4007382 (Eur J Med Chem, 2017) can be followed below.

Assay [1] concerns the target Acetylcholinesterase (Electrophorus electricus, UniProt O42275). As to the kind of experiment: Inhibition of electric eel AChE using S-acetylthiocholine iodide as substrate preincubated for 60 mins followed by substrate addition measured after 5 mins by Ellman's method.
For assay [2], the target named is Cholinesterase (Equus caballus, UniProt P81908). As to the kind of experiment: Inhibition of equine serum BuChE using S-butyrylthiocholine iodide as substrate preincubated for 60 mins followed by substrate addition measured after 5 mins by Ellman's method. The method, boiled down:
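Equine serum BChE (0.1 U/mL) in 100 mM sodium phosphate, pH 8, was preincubated at 37°C for 60 min with seven inhibitor concentrations (top 1×10^-5 M; stocks in acetonitrile:water 1:9). Added mix contained BTCh 2.5 mM and DTNB 3.4 mM. A412 was read for 5 min at 37°C, with enzyme-free blank subtracted. Triplicates.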

Sequence of Acetylcholinesterase (O42275 whole entry): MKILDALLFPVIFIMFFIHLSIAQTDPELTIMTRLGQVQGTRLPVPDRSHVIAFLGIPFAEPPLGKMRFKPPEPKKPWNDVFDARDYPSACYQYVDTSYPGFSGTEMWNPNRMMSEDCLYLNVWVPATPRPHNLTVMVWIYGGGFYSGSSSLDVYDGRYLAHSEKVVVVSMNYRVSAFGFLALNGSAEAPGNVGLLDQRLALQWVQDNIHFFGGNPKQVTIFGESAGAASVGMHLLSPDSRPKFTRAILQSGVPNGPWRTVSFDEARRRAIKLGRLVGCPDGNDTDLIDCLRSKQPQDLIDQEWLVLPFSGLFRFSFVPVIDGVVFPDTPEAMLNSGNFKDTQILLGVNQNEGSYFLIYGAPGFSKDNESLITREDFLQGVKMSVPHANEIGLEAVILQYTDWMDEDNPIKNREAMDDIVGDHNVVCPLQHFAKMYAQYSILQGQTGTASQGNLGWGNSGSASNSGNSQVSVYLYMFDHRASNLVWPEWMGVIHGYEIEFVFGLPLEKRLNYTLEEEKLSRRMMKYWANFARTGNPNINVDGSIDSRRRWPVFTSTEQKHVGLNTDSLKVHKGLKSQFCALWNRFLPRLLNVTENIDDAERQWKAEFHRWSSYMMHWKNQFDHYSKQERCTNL
Sequence of Cholinesterase (P81908 whole entry): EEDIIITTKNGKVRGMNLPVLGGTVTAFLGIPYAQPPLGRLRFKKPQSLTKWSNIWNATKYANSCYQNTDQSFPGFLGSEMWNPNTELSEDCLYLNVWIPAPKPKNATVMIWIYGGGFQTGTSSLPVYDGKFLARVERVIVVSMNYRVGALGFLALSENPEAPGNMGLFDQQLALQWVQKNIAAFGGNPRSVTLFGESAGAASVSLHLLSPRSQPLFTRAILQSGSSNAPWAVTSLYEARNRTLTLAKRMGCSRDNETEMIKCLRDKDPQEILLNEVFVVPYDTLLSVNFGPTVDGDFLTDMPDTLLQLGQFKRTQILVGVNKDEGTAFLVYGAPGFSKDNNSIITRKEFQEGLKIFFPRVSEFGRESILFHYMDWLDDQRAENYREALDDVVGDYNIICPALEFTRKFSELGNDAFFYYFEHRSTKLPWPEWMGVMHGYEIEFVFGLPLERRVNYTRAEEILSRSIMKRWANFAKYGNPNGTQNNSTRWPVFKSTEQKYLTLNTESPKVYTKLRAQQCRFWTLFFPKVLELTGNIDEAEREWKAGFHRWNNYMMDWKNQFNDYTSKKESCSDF

For `CN(C)C(=O)Oc1cc(OC(=O)N(C)C)cc(C(O)CNc2ccccc2)c1` (stereo not given), the values for the IC50 in assay [1] and in assay [2] were > 100000 nM and 2400 nM, respectively.

Consider `CN(C)C(=O)Oc1cc(OC(=O)N(C)C)cc(C(O)CN2CCCC2)c1` (stereo not given), for which the IC50 in assay [1] amounted to 41300 nM; in assay [2] it was 253 nM.

In the case of `CN(C)C(=O)Oc1cc(OC(=O)N(C)C)cc(C(O)CN2CCCCC2)c1` (stereo not given), the values for the IC50 in assay [1] and in assay [2] were > 100000 nM and 100 nM, respectively.

For the molecule `CCN(C)C(=O)Oc1cc(OC(=O)N(C)CC)cc(C(O)CNC(C)(C)C)c1` (stereo not given), the IC50 in assay [1] is > 100000 nM; in assay [2], 113 nM.

As to `CCN(C)C(=O)Oc1cc(OC(=O)N(C)CC)cc(C(O)CN2CCCCC2)c1` (stereo not given), the figures for the IC50 in assay [1] and in assay [2] were > 100000 nM and 108 nM, respectively.

Regarding `CN(C)C(=O)Oc1cc(OC(=O)N(C)C)cc(C(O)CNc2ccc(I)cc2)c1` (stereo not given), the IC50 was > 100000 nM in assay [1] and 4700 nM in assay [2].

With `CN(C)C(=O)Oc1cc(OC(=O)N(C)C)cc(C(O)CNC2CCCC2)c1` (stereo not given), the IC50 was 65900 nM in assay [1] and 130 nM in assay [2].

On to `CN(C)C(=O)Oc1cc(OC(=O)N(C)C)cc(C(O)CNC2CCCCC2)c1` (stereo not given), for which the IC50 in assay [1] was > 100000 nM; in assay [2], 224 nM.

As to `C#Cc1cccc(NCC(O)c2cc(OC(=O)N(C)C)cc(OC(=O)N(C)C)c2)c1` (stereo not given), the IC50 in assay [1] was > 100000 nM; in assay [2], 686 nM.

As to `CN(C)C(=O)Oc1cc(OC(=O)N(C)C)cc(C(O)CNC(C)(C)c2ccccc2)c1` (stereo not given), the IC50 was > 100000 nM in assay [1] and 476 nM in assay [2].
